Bioassay records: PubChem, Broad Institute
SIRT5 inh: blocks human SIRT5 desuccinylation of peptide; Q9NXA8; Purified SirT5, succinyl-peptide AMC, trypsin-coupled fluorescence; inhibition, % at 15 µM; 330,000 compounds, 1.1% hits; in the data active means inhibition above about 15%
Target sequence (Q9NXA8 whole entry, looked up): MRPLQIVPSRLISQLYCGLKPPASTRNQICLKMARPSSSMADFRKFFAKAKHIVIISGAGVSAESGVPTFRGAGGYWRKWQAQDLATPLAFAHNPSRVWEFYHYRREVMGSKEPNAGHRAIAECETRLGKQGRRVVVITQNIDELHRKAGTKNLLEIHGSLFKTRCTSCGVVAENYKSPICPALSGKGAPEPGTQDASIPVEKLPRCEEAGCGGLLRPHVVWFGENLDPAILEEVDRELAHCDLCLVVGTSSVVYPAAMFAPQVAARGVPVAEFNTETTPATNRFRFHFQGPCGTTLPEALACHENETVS
PGC1a acetyl inh: lowers PGC1a acetylation signal in U2OS cells; AlphaScreen anti-acetyl-lysine; with virally co-expressed GCN5 acetyltransferase; inhibition, % at 15.6 µM; 350,000 compounds, 0.17% hits; AID 651687;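 active means every replicate shows inhibition of at least 40%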;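 further: 0% = neutral control wells and 100% = positive control wells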
DENV2 CPE rescue: protects cells from dengue virus 2 cytopathic effect; AID 651640; 350,000 compounds, 1.7% hits; CPE inhibition, % at 9.99 µM; DENV2-infected cells, cytopathic effect rescue, plate reader; in the data active means CPE inhibition above about 20%, passing the limit was not always enough; tested in BHK-21 cells;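 further: 0% = median of neutral control wells and 100% = median of positive control wells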
S100A4 inh HTS: inhibitors of human S100A4 binding to myosin IIA peptide; S100A4/TAMRA-MyoIIA peptide fluorescence polarization; 360,000 compounds, 0.14% hits; inhibition, % at 10.7 µM; AID 652163; P26447;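 active means mean inhibition of at least 70% across replicates, with every replicate also reaching that level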
Target sequence (P26447 whole entry, looked up): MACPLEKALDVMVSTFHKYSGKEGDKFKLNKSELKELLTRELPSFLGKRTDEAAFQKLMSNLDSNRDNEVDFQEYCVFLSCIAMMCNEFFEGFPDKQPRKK
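Material: human S100A4 monomer with TAMRA-labelled myosin IIA peptide; buffer or medium: HEPES pH 7.2 with CaCl2, KCl, NaCl, DTT, Triton; compound dosing: one concentration per compound; schedule: 5 min incubation before reading; benchmarks: neutral control DMSO, positive control TFP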
C2C12 statin: protects C2C12 myotubes from simvastatin toxicity; ATP luminescence, 48 h; scaled: DMSO 0, geranylgeraniol control 100; rescue of ATP level, % at 7.49 µM; 330,000 compounds, 0.78% hits; AID 602340;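 active means mean ATP rescue above about 67%, or every replicate alone reaching that limit, limit read from the data, passing the limit was not always enough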;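 further: myotubes were challenged with 10 µM simvastatin during compound exposure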
An asterisk follows results filed as active; ? = inconclusive; . = no result shown; ! = a repeat was not active. Most compounds without a hit are left out; they make up all but 2.9% or so of the library.

SMILES	SIRT5 inh	PGC1a acetyl inh	DENV2 CPE rescue	S100A4 inh HTS	C2C12 statin
COc1ccc2c3c([nH]c2c1)[C@@H](CO)N(C(=O)Nc1ccc(F)cc1)CC31CN(S(=O)(=O)c2cccc(C)c2)C1	8.7	.	1.1	-1.8	.
C[C@@H]1CN([C@H](C)CO)C(=O)c2cc(-c3ccccc3)cnc2O[C@@H]1CN(C)C(=O)c1cccnc1	15.5*	7.1	9.4	-1.9	.
Cc1ccccc1NC(=O)c1ccc(C)c(S(=O)(=O)Nc2ccccn2)c1	-0.2	-1.9	4.2	0.9	96.7*
CCCC(=O)NC1CCCc2c1cnn2-c1ccc(C)c(C)c1 (stereo unspecified)	-0.5	7.2	-6.4	2.6	4.0
Cc1cc(C)n(CC(O)COc2cccc(OCC(O)Cn3nc(C)cc3C)c2)n1 (stereo unspecified)	.	2.0	.	.	91.0*
CCCC(=O)Nc1ccc2c(c1)C(=O)N(C)C[C@H](OC)[C@@H](C)CN(C(=O)C1CCCC1)[C@H](C)CO2	-2.1	-3.5	34.6*	-4.6	-3.7
COc1ccccc1NC(=O)N1[C@H](CO)[C@@H](c2ccccc2)[C@@H]1C#N	3.9	-4.9	16.9	3.3	-5.3
CC(=O)N(C)C[C@@H]1Oc2cc(C#C[C@@H](C)O)ccc2S(=O)(=O)N([C@@H](C)CO)C[C@@H]1C	3.1	3.6	4.8	1.8	20.2
C[C@@H]1CN([C@H](C)CO)C(=O)c2ccccc2-c2ccccc2CO[C@@H]1CN(C)C(=O)Nc1cccc(C(F)(F)F)c1	2.4	-6.3	-0.7	3.2	-3.0
COc1ccc(NC(=O)CN(C)CC(=O)Nc2ccc3c(c2)CCC3)cc1	112.0*	0.3	10.0	-1.5	.
CC(=O)c1c(C)[nH]c(C(=O)NNC(=O)COc2cc(C)cc(C)c2)c1C	-3.0	3.3	32.7*	2.3	-10.5
COc1ccc(S(=O)(=O)N2CCC(C(=O)NCCC(=O)NCc3ccccn3)CC2)cc1	-3.1	1.2	35.7*	-0.8	-0.5
C[C@@H]1CCCCO[C@@H](CN(C)C(=O)C2CCCCC2)[C@@H](C)CN([C@H](C)CO)C(=O)c2cc(NC(=O)Nc3cccc4ccccc34)ccc2O1	0.9	14.1	22.2*	108.5*	.
O=C1CC(c2ccc(O)c(O)c2)Oc2cc(O)cc(O)c21 (stereo unspecified)	.	18.7	-4.3	-0.7	-6.8
COc1ccc(S(=O)(=O)Nc2ccc3c(c2)C(=O)N([C@H](C)CO)C[C@@H](C)[C@H](CN(C)S(=O)(=O)c2ccccc2)O3)cc1	-0.9	11.3	-1.7	-1.3	-4.5
CNC[C@@H]1OCCCC[C@@H](C)Oc2ccc(NC(=O)Nc3ccc(F)cc3)cc2C(=O)N([C@@H](C)CO)C[C@@H]1C	-1.0	3.9	-0.6	-4.0	14.3
COCC(COCCCNC(=O)Nc1ccc(Br)cc1)OC (stereo unspecified)	.	-1.2	.	.	107.6*
CCC(=O)Nc1ccc2c(c1)OC[C@@H](C)N(C(C)=O)C[C@@H](C)[C@@H](OC)CN(C)C2=O	-2.7	3.5	23.9*	27.3	-10.8
Cn1cnnc1SCC(=O)Nc1ccc(Br)cc1F	.	0.6	.	.	70.8*
CC(Sc1nc2cc(Cl)ccc2s1)C(=O)Nc1cccc(S(=O)(=O)N2CCOCC2)c1 (stereo unspecified)	-2.0	.	32.9*	1.2	.
CC1(Cc2ccccc2OC(F)(F)F)C(=O)Nc2ccc(S(=O)(=O)NC3CCCCC3)cc21 (stereo unspecified)	1.5	-24.6	1.6	5.3	132.1*
COc1ccccc1C(=O)N/C(=C\c1ccccc1)C(=O)NC(Cc1ccccc1)C(=O)O (stereo unspecified)	69.9*	-10.8	4.3	-3.3	1.2
COc1ccc(S(=O)(=O)Nc2ccc3c(c2)CC(=O)N([C@H](C)CO)C[C@@H](C)[C@H](CN(C)Cc2ccccc2)O3)cc1	3.8	.	-8.3	4.2	72.5*
O=C(NC1CCCC1)C(c1ccco1)N1CCC(O)(c2ccc(Cl)cc2)CC1 (stereo unspecified)	-4.1	.	-3.5	-2.6	.
Cn1c(SCC(=O)Nc2ccccc2C(F)(F)F)nc2c(c1=O)SCC2	-0.7	.	4.6	-6.2	-0.4
SMILES	SIRT5 inh	PGC1a acetyl inh	DENV2 CPE rescue	S100A4 inh HTS	C2C12 statin
COc1ccc(Cl)cc1NC(=O)C1COc2ccccc2O1 (stereo unspecified)	-2.2	.	-4.8	-3.6	.
CCS(=O)(=O)NCC[C@H]1CC[C@H](NC(=O)Nc2cc(Cl)cc(Cl)c2)[C@H](CO)O1	-0.1	.	3.7	5.2	-3.5
Cc1ccc(S(=O)(=O)N(C)C[C@@H]2Oc3ccc(NS(C)(=O)=O)cc3C(=O)N([C@H](C)CO)C[C@@H]2C)cc1	2.6	-8.8	-2.9	4.1	.
CN1c2ccc(-c3ccc(F)cc3)cc2[C@H]2[C@H](CCN2C(=O)c2ccncc2)[C@@H]1CO	-5.3	-27.0	?	-3.9	-23.7
C[C@H](CO)N1C[C@H](C)[C@H](CN(C)Cc2cncnc2)Oc2ncc(/C=C/c3ccccc3)cc2C1=O	-9.9	0.7	-6.7	14.8	-13.7
COc1ccccc1-n1c(-c2ccccc2)c[n+]2c1CCc1ccccc1-2	111.9*!	-19.2	9.4	5.1	-118.3
Cc1noc(C)c1NC(=O)Nc1ccc2c(c1)CC(=O)N([C@H](C)CO)C[C@@H](C)[C@@H](CN(C)Cc1ccccc1)O2	0.6	.	2.0	8.7	1.0
COc1ccc(-c2cc(C(F)F)n3ncc(C(=O)N4CCc5ccccc5C4)c3n2)cc1	-3.1	-5.0	-1.8	-2.3	-3.7
COCCNC(=O)c1cc2cc3ccc(OC)cc3nc2o1	-108.7	0.6	25.3*	-22.8	-11.1
Cc1c(C(=O)NCCCN2CCOCC2)sc2nc(-c3ccccc3)cn12	-1.7	.	87.0*	-1.1	.
Cc1ccc(NC(=O)CN(C)CC(=O)Nc2c(C)cccc2C)c(Br)c1	.	-12.1	.	.	96.7*
C#CCOCCOCCOCCNc1nc(N2CCN(C(=O)CCCCCCCCCCNC(=O)Cn3cc(C[C@@H](C)O)nn3)CC2)nc(N2CCN(C(=O)CCCCCCCCCCNC(=O)[C@@H]([C@H](C)O)n3cc(C)nn3)CC2)n1	.	.	.	.	105.7*
COc1ccc(S(=O)(=O)Nc2ccc3c(c2)C(=O)N([C@H](C)CO)C[C@H](C)[C@H](CN(C)C(=O)Nc2ccc4c(c2)OCO4)OCCCC[C@H](C)O3)cc1	17.4*	-7.7	-1.6	-3.3	.
CO/N=C/C(c1ccc(Cl)nc1)S(=O)(=O)c1ccccc1 (stereo unspecified)	20.9*	-7.2	-7.7	-0.7	0.9
